Source: ChEMBL document CHEMBL3745620, “Design and Synthesis of DiselenoBisBenzamides (DISeBAs) as Nucleocapsid Protein 7 (NCp7) Inhibitors with anti-HIV Activity” (J Med Chem, 2015)
Activity calls are given as the source filed them. The calls are words filed in the database; no cut-off is given here.

Key:
[1] = system: Human immunodeficiency virus 1; experiment: Antiviral activity against AZT-resistant HIV1 ADP/141 harboring reverse transcriptase D67N/K70R/T215F/K219Q mutant infected in human MT4 cells; format: functional, organism-based; conditions: Human immunodeficiency virus 1, ADP/141, MT4
In short: (§1)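 MT-4 cells in RPMI 1640 with 10% heat-inactivated FCS were infected at the start of the experiment, with compound added across serial 5-fold dilutions in triplicate wells. Cells were seeded at 6 x 10^5 cells/ml. After 5 days, protection against virus-induced cytopathic effect was read by MTT reduction at OD540. […] Values are means ± SD of at least two experiments.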

[2] = system: Human immunodeficiency virus 1; experiment: Antiviral activity against HIV1 3B persistently infected in HUT78 cells assessed as reduction of p24 production after 43 hrs by ELISA; format: functional, organism-based; conditions: Human immunodeficiency virus 1, 3B, HuT78, 43 h
In short: (§2)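 Chronically HIV-1 IIIB-infected HuT-78 cells washed four times in PBS to remove free virions and seeded at 2 × 10^5 cells/well with 7 serial 5-fold compound dilutions for 43 h at 37°C. Supernatant p24 measured by ELISA. Cytotoxicity was run in parallel by MTT plus microscopy. SI = CC50/EC50. Mean ± SD, ≥2 experiments.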

[3] = system: Human immunodeficiency virus 1; experiment: Virucidal activity against HIV1 3B infected in human MT4 cells assessed as reduction of virus infectivity at 125 ug/ml after 1 hr by MTT assay; format: functional, organism-based
In short: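 HIV-1 IIIB stock incubated with compound in 100 µl RPMI-1640/10% FCS for 1 h at 37°C, then diluted 4000-fold. Residual infectivity titrated on MT-4 cells, with CCID50 calculated by the Reed and Muench method.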

[4] = Selectivity index, ratio of CC50 for human MT4 cells to EC50 for NRTI/NNRTI-resistant HIV1 L6 harboring reverse transcriptase V75I/F77L/K103N/F116Y/Q151M/M184V mutant; format: toxicity, cell-based; conditions: read-out: Ratio CC50/EC50
In short: (§3)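 Uninfected and infected MT-4 cells were run in parallel in triplicate over serial 5-fold compound dilutions for 5 days, and viability was read by MTT at OD540. […] SI = CC50/EC50, from means of at least two experiments.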

[5] = Selectivity index, ratio of CC50 for human MT4 cells to EC50 for AZT-resistant HIV1 ADP/141 harboring reverse transcriptase D67N/K70R/T215F/K219Q mutant; format: toxicity, cell-based; conditions: read-out: Ratio CC50/EC50; in short: as §3
[6] = Selectivity index, ratio of CC50 for human MT4 cells to EC50 for nevirapine-resitant SIV Mac251
[7] = Selectivity index, ratio of CC50 for human MT4 cells to EC50 for HIV-2 ROD; format: toxicity, cell-based; conditions: read-out: Ratio CC50/EC50
In short: (§4)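 Compounds added at start in serial 5-fold dilutions, triplicate wells, to mock- and virus-infected cells (100-300 CCID50 per well). After 5 days, viability by MTT reduction (OD540). Mean ± SD, at least two experiments.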

[8] = system: Human immunodeficiency virus 1; experiment: Antiviral activity against HIV1 3B infected in human MT4 cells assessed as inhibition of viral replication by measuring p24 Ag production at 2 ug/ml measured at 31 hrs post infection by ELISA; format: functional, organism-based
In short: (§5)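 MT-4 cells infected with HIV-1 IIIB at m.o.i. 0.5, 1 h adsorption, then seeded at 45,000 cells/well at 37°C. Compound added at times from 0 to 25 h post-infection. Read-out was p24 in supernatant by ELISA at 31 h post-infection.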

[9] = system: Human immunodeficiency virus 1; experiment: Antiviral activity against NRTI/NNRTI-resistant HIV1 L6 harboring reverse transcriptase V75I/F77L/K103N/F116Y/Q151M/M184V mutant infected in human MT4 cells; format: functional, organism-based; conditions: Human immunodeficiency virus 1, L6, MT4; in short: as §1
[10] = Antiviral activity against nevirapine-resistant SIV mac251 infected in human MT4 cells; format: functional, cell-based; conditions: Simian immunodeficiency virus; in short: as §1
[11] = Cytotoxicity against human HUT78 cells assessed as reduction in cell viability after 5 days by MTT assay; format: cell-based
[12] = Selectivity index, ratio of CC50 for human MT4 cells to EC50 for NNRTI-resistant HIV1 RES056 harboring reverse transcriptase K103N/181C double mutant; format: toxicity, cell-based; conditions: read-out: Ratio CC50/EC50; in short: as §3
[13] = system: Human immunodeficiency virus 1; experiment: Antiviral activity against HIV1 3B infected in human MT4 cells assessed as inhibition of viral replication by measuring p24 Ag production at 60 ug/ml measured at 31 hrs post infection by ELISA; format: functional, organism-based; in short: as §5
[14] = Selectivity index, ratio of CC50 for human MT4 cells to EC50 for HIV1 3B; format: toxicity, cell-based; conditions: read-out: Ratio CC50/EC50; in short: as §4
[15] = Selectivity index, ratio of CC50 for human MT4 cells to EC50 for ritonavir-resistant HIV1 3B/RIT; format: toxicity, cell-based; conditions: read-out: Ratio CC50/EC50; in short: as §3
[16] = system: Human immunodeficiency virus 1; experiment: Antiviral activity against HIV1 3B infected in human MT4 cells assessed as protection against virus-induced cytopathic effect after 5 days by MTT assay; format: functional, organism-based; conditions: Human immunodeficiency virus 1, 3B, MT4, 120 h
In short: as §4, with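 “MT-4 cells in RPMI 1640 with 10% heat-inactivated FCS, resuspended at 6 x 10^5 cells/ml. Compounds” for “Compounds”, “(OD540). […]” for “(OD540).”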

HuT78 = experiment: Inhibition of NCp7 of HIV1 3B persistently infected in HUT78 cells assessed as accumulation of unprocessed Gag polyprotein after 43 hrs by Western blot analysis; format: cell-based; conditions: Human immunodeficiency virus 1
In short: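 Washed HuT-78(IIIB) cells (2x10^5 in 1 ml) treated with compound for 43 h at 37°C. Virions pelleted from clarified supernatant (36,670 g, 2 h, 4°C), lysed, run on SDS-PAGE and transferred to PVDF. Blot probed with mouse anti-p24 (1:5000), then HRP anti-mouse (1:2500), with chemiluminescent detection.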

[17] = Selectivity index, ratio of CC50 for human MT4 cells to EC50 for ritonavir-resistant HIV1 B12 harboring […] L10I/I15V/I54V/L63P/V82A/I85V mutant; format: toxicity, cell-based; conditions: read-out: Ratio CC50/EC50; in short: as §3
[18] = Selectivity index, ratio of CC50 for human HUT78 cells to EC50 for HIV1 3B; format: toxicity, cell-based; conditions: read-out: Ratio CC50/EC50; in short: as §2
[19] = Cytotoxicity against human MT4 cells assessed as cell viability after 5 days by MTT assay; format: cell-based; in short: as §4
[20] = system: Human immunodeficiency virus 1; experiment: Antiviral activity against ritonavir-resistant HIV1 3B/RIT infected in human MT4 cells; format: functional, organism-based; conditions: Human immunodeficiency virus 1, 3B/RIT; in short: as §1
[21] = system: Human immunodeficiency virus 1; experiment: Virucidal activity against HIV1 3B infected in MT4 cells assessed as reduction of virus infectivity at 125 ug/ml after 1 hr by MTT assay
[22] = system: Human immunodeficiency virus 1; experiment: Antiviral activity against NNRTI-resistant HIV1 RES056 harboring reverse transcriptase K103N/181C double mutant infected in human MT4 cells; format: functional, organism-based; conditions: Human immunodeficiency virus 1, RES056, MT4; in short: as §1
[23] = system: Human immunodeficiency virus 1; experiment: Antiviral activity against ritonavir-resistant HIV1 B12 harboring […] L10I/I15V/I54V/L63P/V82A/I85V mutant infected in human MT4 cells; format: functional, organism-based; conditions: Human immunodeficiency virus 1, B12, MT4; in short: as §1
[24] = system: Human immunodeficiency virus 2; experiment: Antiviral activity against HIV2 ROD infected in human MT4 cells assessed as protection against virus-induced cytopathic effect after 5 days by MTT assay; format: functional, organism-based; conditions: Human immunodeficiency virus 2, ISOLATE ROD, MT4, 120 h
In short: as §4, with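 “MT-4 cells in RPMI 1640 with 10% heat-inactivated FCS, resuspended at 6 x 10^5 cells/ml. Compounds” for “Compounds”, “(OD540). […]” for “(OD540).”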

[25] = system: Human immunodeficiency virus 1; experiment: Antiviral activity against HIV1 3B infected in human MT4 cells assessed as inhibition of viral replication by measuring p24 Ag production at 50 ug/ml measured at 31 hrs post infection by ELISA; format: functional, organism-based; in short: as §5
[26] = Cytotoxicity against human CEM cells by XTT assay; format: cell-based, CCRF-CEM
[27] = Selectivity index, ratio of CC50 for human CEM cells to EC50 for HIV1 3B; format: toxicity, cell-based, CCRF-CEM
[28] = system: Human immunodeficiency virus 1; experiment: Antiviral activity against HIV1 3B infected in human CEM cells assessed as protection against virus-induced cytopathic effect by XTT assay; format: functional, organism-based; conditions: Human immunodeficiency virus 1, 3B, CCRF-CEM
[29] = system: Human immunodeficiency virus 1; experiment: Antiviral activity against HIV1 3B infected in human MT4 cells assessed as inhibition of viral replication by measuring p24 Ag production at 90 ug/ml measured at 31 hrs post infection by ELISA; format: functional, organism-based; in short: as §5

Structure (SMILES) | EC50 [1] [µM] | EC50 [2] [µM] | selectivity ratio [4] | selectivity ratio [5] | Ratio CC50/EC50 [6] | selectivity ratio [7] | inhibition [8] | EC50 [9] [µM] | EC50 [10] [µM] | CC50 at 120 h [11] [µM] | selectivity ratio [12] | selectivity ratio [14] | selectivity ratio [15] | EC50 [16] [µM] | inhibition (HuT78) | selectivity ratio [17] | selectivity ratio [18] | CC50 at 120 h [19] [µM] | EC50 [20] [µM] | EC50 [22] [µM] | other results
O=C(O)CC[C@H](NC(=O)c1ccccc1[Se][Se]c1ccccc1C(=O)N[C@@H](CCC(=O)O)C(=O)O)C(=O)O | 2.8 | 15.5 | 16 | 38 | 63 | 34 | Active | 6.59 | 1.7 | 100 | 29 | 32 | 20 | 3.31 | Dose-dependent effect | 8 | 6.5 | 107 | 5.42 | 3.61 | Activity [3]: Active; inhibition [13]: Active; Activity [21]: Active; EC50 [23]: 14.5 µM; EC50 [24]: 3.18 µM
O=C(O)CNC(=O)c1ccccc1[Se][Se]c1ccccc1C(=O)NCC(=O)O | 4.51 | 14.1 | 34 | 26 | 52 | 34 | Active | 3.44 | 2.21 | 108 | 33 | 37 | 36 | 3.15 | Dose-dependent effect | 18 | 7.8 | 117 | 3.3 | 3.51 | inhibition [25]: Active; Activity [3]: Active; Activity [21]: Active; EC50 [23]: 6.43 µM; EC50 [24]: 3.5 µM
CC[C@H](C)[C@H](NC(=O)c1ccccc1SSc1ccccc1C(=O)N[C@H](C(=O)O)[C@@H](C)CC)C(=O)O |  |  |  |  |  |  |  |  |  |  |  |  |  |  |  |  |  |  |  |  | CC50 [26]: > 120 µM; selectivity ratio [27]: > 13.3; EC50 [28]: 9 µM
CC[C@H](C)[C@H](NC(=O)c1ccccc1[Se][Se]c1ccccc1C(=O)N[C@H](C(=O)O)[C@@H](C)CC)C(=O)O | 14.7 | 73.2 | 6 | 11 | 9 | 13 | Active | 25.9 | 17.4 | > 162 | 6 | 12 | 6 | 13.8 | Dose-dependent effect | 6 | > 2.2 | 164 | 25.8 | 28 | inhibition [29]: Active; EC50 [23]: 27.7 µM; EC50 [24]: 13.1 µM
